Source: ChEMBL document CHEMBL1138825, “N-phenylphenylglycines as novel corticotropin releasing factor receptor antagonists” (J Med Chem, 2004)

Experiments:
[1] = target: T1, Corticotropin-releasing factor receptor 1 (Homo sapiens, UniProt P34998); test: Binding affinity towards human corticotropin releasing factor (h-CRF1) receptor
T1 sequence (P34998 whole entry): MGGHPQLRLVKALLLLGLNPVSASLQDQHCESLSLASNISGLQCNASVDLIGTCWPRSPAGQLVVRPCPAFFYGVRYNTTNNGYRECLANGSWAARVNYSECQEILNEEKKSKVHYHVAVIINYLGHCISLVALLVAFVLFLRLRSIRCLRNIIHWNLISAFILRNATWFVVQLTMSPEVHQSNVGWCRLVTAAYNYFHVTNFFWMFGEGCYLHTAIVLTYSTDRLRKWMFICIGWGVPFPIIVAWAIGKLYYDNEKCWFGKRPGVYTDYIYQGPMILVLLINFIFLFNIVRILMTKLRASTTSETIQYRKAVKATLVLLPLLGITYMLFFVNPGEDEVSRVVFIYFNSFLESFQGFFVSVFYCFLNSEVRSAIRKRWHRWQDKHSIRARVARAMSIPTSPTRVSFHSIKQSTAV
Procedure, shortened: (§1)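 Ki values were measured in duplicate. If the duplicate Ki values differed by more than 15%, further duplicate runs were done until this criterion was met, and the determinations were averaged. Mean Ki is reported where there was more than one determination. Internal control compounds were run on every plate.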

[2] = target: 5-hydroxytryptamine receptor 1D (Homo sapiens, UniProt P28221); test: Binding affinity of compound towards serotonin 5-hydroxytryptamine 1D receptor; inactive at 10 uM
[3] = Compound was evaluated for oral bioavailability; assay type: ADME, organism-based; conditions: in vivo, read-out: Bioavailabiility
Procedure, shortened: (§2)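 Cassette dosing in beagle dogs (n = 2 per route), with each compound given alongside seven others. Oral dose was 1 mg/kg, with sampling at 0, 0.5, 1, 2, 4, 6, 8 and 24 h. Plasma drug levels were measured by LC/MS/MS.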

[4] = target: 5-hydroxytryptamine receptor 7 (Homo sapiens, UniProt P34969); test: Binding affinity of compound towards serotonin 5-hydroxytryptamine 7 receptor; inactive at 10 uM
[5] = target: 5-hydroxytryptamine receptor 1B (Homo sapiens, UniProt P28222); test: Binding affinity of compound towards serotonin 5-hydroxytryptamine 1B receptor; inactive at 10 uM
[6] = Compound was evaluated for total body clearance; assay type: ADME; conditions: read-out: Activity (converted)
[7] = target: 5-hydroxytryptamine receptor 6 (Homo sapiens, UniProt P50406); test: Binding affinity of compound towards serotonin 5-hydroxytryptamine 6 receptor; inactive at 10 uM
[8] = Compound was evaluated for volume of distribution at steady state; assay type: ADME; conditions: read-out: Activity
[9] = Compound was evaluated for half-life period; assay type: ADME; procedure, shortened: as §2
[10] = target: T2, 5-hydroxytryptamine receptor 1A (Homo sapiens, UniProt P08908); test: Binding affinity of compound towards serotonin 5-hydroxytryptamine 1A receptor; inactive at 10 uM
T2 sequence (P08908 whole entry): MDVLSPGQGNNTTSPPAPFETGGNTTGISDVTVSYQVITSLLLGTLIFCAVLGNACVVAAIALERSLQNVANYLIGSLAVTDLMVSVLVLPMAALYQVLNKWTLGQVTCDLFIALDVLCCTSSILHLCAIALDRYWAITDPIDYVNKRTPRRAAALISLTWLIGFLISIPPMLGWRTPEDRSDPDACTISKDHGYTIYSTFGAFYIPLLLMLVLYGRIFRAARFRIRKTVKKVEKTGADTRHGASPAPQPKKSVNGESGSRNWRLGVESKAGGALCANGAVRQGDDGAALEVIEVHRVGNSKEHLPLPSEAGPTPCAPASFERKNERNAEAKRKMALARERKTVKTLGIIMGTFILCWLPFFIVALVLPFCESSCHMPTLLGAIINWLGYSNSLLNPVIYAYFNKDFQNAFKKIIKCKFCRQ

[11] = target: 5-hydroxytryptamine receptor 2A (Homo sapiens, UniProt P28223); test: Binding affinity of compound towards serotonin 5-hydroxytryptamine 2A receptor; inactive at 10 uM
[12] = target: T1, Corticotropin-releasing factor receptor 1; test: Binding affinity of compound towards human corticotropin releasing factor (h-CRF1) receptor showed a 2-fold activity in racemic mixture; procedure, shortened: as §1
[13] = target: T1, Corticotropin-releasing factor receptor 1; test: Binding affinity of compound towards human corticotropin releasing factor (h-CRF1) receptor; inactive; procedure, shortened: as §1
[14] = target: T1, Corticotropin-releasing factor receptor 1; test: Binding affinity of compound towards human Corticotropin releasing factor receptor 1
[15] = target: T1, Corticotropin-releasing factor receptor 1; test: Binding affinity of compound towards human corticotropin releasing factor (h-CRF1) receptor showed a 2-fold activity in racemic mixture; inactive; procedure, shortened: as §1
[16] = target: T3, Corticotropin-releasing factor receptor 2 (Homo sapiens, UniProt Q13324); test: Binding affinity of compound towards human Corticotropin releasing factor receptor 2; inactive at 10 uM
T3 sequence (Q13324 whole entry): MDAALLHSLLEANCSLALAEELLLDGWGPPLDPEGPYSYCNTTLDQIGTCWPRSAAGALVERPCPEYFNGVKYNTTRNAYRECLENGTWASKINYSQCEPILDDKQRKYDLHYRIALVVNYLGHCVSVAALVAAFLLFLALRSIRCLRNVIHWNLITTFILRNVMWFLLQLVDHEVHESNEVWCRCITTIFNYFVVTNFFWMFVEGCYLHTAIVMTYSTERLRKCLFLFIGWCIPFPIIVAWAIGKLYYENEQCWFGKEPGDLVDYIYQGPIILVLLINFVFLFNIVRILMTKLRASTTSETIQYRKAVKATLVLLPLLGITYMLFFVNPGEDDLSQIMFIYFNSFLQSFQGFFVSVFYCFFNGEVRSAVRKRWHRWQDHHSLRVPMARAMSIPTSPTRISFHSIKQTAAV

5-hydroxytryptamine receptor 1B, sequence (P28222 whole entry): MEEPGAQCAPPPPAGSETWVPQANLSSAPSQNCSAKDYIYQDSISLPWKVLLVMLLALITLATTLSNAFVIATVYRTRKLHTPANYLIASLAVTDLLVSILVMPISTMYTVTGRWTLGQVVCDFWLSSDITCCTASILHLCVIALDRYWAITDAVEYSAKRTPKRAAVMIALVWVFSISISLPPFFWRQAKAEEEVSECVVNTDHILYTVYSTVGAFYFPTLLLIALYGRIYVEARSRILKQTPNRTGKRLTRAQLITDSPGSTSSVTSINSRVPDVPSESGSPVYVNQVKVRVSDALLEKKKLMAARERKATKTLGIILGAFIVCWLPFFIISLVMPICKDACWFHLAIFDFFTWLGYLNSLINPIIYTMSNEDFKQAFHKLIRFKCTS
5-hydroxytryptamine receptor 6, sequence (P50406 whole entry): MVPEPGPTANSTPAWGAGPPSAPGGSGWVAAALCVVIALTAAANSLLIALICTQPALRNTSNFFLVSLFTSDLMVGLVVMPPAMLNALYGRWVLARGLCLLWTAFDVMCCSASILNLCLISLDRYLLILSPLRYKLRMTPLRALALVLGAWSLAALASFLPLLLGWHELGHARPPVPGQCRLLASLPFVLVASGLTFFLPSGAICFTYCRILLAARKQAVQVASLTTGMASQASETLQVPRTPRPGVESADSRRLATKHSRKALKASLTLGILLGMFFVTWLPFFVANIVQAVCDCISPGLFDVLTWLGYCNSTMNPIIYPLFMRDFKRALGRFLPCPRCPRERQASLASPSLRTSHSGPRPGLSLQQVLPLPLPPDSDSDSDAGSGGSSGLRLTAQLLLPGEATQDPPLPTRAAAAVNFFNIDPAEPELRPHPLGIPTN
5-hydroxytryptamine receptor 7, sequence (P34969 whole entry): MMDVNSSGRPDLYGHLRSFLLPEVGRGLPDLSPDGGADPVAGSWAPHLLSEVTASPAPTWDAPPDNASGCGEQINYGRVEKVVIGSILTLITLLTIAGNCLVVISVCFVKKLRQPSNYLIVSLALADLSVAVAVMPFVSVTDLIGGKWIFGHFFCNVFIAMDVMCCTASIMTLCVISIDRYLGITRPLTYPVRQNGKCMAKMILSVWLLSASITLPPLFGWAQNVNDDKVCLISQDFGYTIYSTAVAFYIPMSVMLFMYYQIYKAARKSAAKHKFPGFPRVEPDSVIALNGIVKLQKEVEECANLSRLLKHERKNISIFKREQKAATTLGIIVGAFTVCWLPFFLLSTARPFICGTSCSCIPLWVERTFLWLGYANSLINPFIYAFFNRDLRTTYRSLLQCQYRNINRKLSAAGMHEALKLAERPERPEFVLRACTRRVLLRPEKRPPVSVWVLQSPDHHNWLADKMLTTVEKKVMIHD
5-hydroxytryptamine receptor 1D, sequence (P28221 whole entry): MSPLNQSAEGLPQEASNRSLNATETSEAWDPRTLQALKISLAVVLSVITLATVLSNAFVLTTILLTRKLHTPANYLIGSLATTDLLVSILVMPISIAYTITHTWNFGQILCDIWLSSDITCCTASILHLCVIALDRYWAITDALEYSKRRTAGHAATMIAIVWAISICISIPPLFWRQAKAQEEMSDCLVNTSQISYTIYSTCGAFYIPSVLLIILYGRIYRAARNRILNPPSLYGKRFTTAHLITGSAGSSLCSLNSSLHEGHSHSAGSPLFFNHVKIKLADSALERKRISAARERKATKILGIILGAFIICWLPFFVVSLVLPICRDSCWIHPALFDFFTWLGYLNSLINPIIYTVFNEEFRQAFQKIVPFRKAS
5-hydroxytryptamine receptor 2A, sequence (P28223 whole entry): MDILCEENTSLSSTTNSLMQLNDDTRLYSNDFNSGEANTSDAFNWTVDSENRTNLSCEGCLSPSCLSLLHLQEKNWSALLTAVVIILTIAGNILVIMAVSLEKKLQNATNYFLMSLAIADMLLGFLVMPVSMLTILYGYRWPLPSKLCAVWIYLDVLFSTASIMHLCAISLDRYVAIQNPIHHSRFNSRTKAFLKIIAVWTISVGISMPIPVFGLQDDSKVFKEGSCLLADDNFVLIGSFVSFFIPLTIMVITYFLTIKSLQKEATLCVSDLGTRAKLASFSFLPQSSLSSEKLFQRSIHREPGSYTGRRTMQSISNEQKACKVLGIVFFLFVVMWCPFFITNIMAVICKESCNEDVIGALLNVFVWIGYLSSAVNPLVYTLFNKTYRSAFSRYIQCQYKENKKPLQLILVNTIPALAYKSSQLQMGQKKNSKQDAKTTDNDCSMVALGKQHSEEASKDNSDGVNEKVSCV

Compound	Ki [1] [nM]	also measured
CN(c1ccccc1Cl)C(C(=O)CCc1ccncc1)c1ccccc1Br (stereo not given)	> 10000	–
Cc1ccc(C(Nc2ccc(C)cc2Cl)C(=O)CCc2ccncc2)cc1 (stereo not given)	> 10000	–
COc1ccc(C(=O)C(Nc2ccc(Cl)cc2Cl)c2ccccc2C)cc1OC (stereo not given)	> 10000	–
Cc1ccc(NC(C(=O)CCc2ccccn2)c2ccccc2Br)c(Cl)c1 (stereo not given)	> 10000	–
Cc1ccc(NC(C(=O)CCc2ccc(F)cc2)c2ccccc2Br)c(Cl)c1 (stereo not given)	> 10000	–
Cc1ccc(NC(C(=O)CCc2ccncc2)c2ccc(Cl)cc2)c(Cl)c1 (stereo not given)	> 10000	–
Cc1ccc(NC(C(=O)CCc2cnc[nH]2)c2ccccc2Br)c(Cl)c1 (stereo not given)	> 10000	–
Cc1ccc(N[C@@H](C(=O)CCc2ccncc2)c2ccccc2Br)c(Cl)c1	–	Ki [12]: 546 nM
Cc1ccc(NC(C(=O)CCc2ccncc2)c2ccccc2)c(Cl)c1 (stereo not given)	> 10000	–
COc1ccccc1C(Nc1ccc(C)cc1Cl)C(=O)CCc1ccncc1 (stereo not given)	> 10000	–
Cc1ccc(N[C@H](C(=O)CCc2ccncc2)c2ccccc2C)c(Cl)c1	–	Ki [13]: Not Active
Cc1ccc(NC(C(=O)CCc2ccccc2)c2ccccc2Br)c(Cl)c1 (stereo not given)	> 10000	–
COc1ccc(OC)c(C(Nc2ccc(C)cc2Cl)C(=O)CCc2ccncc2)c1 (stereo not given)	> 10000	–
Cc1ccc(NC(C(=O)CCc2ccncc2)c2ccccc2F)c(Cl)c1 (stereo not given)	–	Ki [14]: > 10000 nM
Cc1ccc(NC(C(=O)Cc2ccncc2)c2ccccc2Br)c(Cl)c1 (stereo not given)	> 10000	–
Cc1ccc(NC(C(=O)CCc2ccncc2)c2cccc(Cl)c2)c(Cl)c1 (stereo not given)	> 5000	–
COc1ccc(C(Nc2ccc(C)cc2Cl)C(=O)CCc2ccncc2)c(OC)c1 (stereo not given)	> 10000	–
Cc1ccc(N[C@H](C(=O)CCc2ccncc2)c2ccccc2Br)c(Cl)c1	–	Ki [15]: Not Active
COc1cccc(C(Nc2ccc(C)cc2Cl)C(=O)CCc2ccncc2)c1 (stereo not given)	> 10000	–
Cc1ccccc1C(Nc1ccc(Cl)cc1Cl)C(=O)c1cccc(O)c1 (stereo not given)	> 10000	–
Cc1cccc(C(Nc2ccc(C)cc2Cl)C(=O)CCc2ccncc2)c1 (stereo not given)	> 10000	–
COc1cccc(OC)c1C(Nc1ccc(C)cc1Cl)C(=O)CCc1ccncc1 (stereo not given)	> 10000	–
Cc1ccc(NC(C(=O)CCc2cccnc2)c2ccccc2Br)c(Cl)c1 (stereo not given)	> 10000	–
Cc1ccc(NC(C(=O)CCc2ccncc2)c2ccccc2Br)c(Cl)c1 (stereo not given)	–	Ki [16]: Not Active; Ki [14]: 1040 nM

The remaining molecules from weak to strong by Ki [1], led by results:

Ki [1] [nM]	Compound	also measured
7330	O=C(CCc1ccncc1)C(Nc1ccccc1Cl)c1ccccc1Br (stereo not given)	–
3300	Cc1ccc(NC(C(=O)CCc2ccncc2)c2ccccc2C(C)C)c(Cl)c1 (stereo not given)	–
3180	Cc1ccccc1[C@H](Nc1ccc(Cl)cc1Cl)C(=O)CCc1ccncc1	–
1070	COc1ccc(C(=O)C(Nc2ccc(C)cc2Cl)c2ccccc2Br)cc1O (stereo not given)	–
1000	O=C(CCc1ccncc1)C(Nc1ccc(Cl)cc1Cl)c1ccccc1C(F)(F)F (stereo not given)	–
922	Cc1ccc(NC(C(=O)CCc2ccncc2)c2ccccc2C)c(Cl)c1 (stereo not given)	–
752	C=Cc1ccccc1C(Nc1ccc(C)cc1Cl)C(=O)CCc1ccncc1 (stereo in doubt; 4)	–
752	C=Cc1ccccc1C(Nc1ccc(C)cc1Cl)C(=O)CCc1ccncc1 (stereo in doubt; 32)	–
641	Cc1ccc(NC(C(=O)CCc2ccncc2)c2ccccc2C)c(C(F)(F)F)c1 (stereo not given)	–
514	CC(=O)Nc1cccc(C(=O)C(Nc2ccc(Cl)cc2Cl)c2ccccc2Br)c1 (stereo not given)	–
512	Cc1cc(F)ccc1C(Nc1ccc(Cl)cc1Cl)C(=O)CCc1ccncc1 (stereo not given)	–
469	Cc1ccccc1C(Nc1ccc(Cl)cc1C(F)(F)F)C(=O)CCc1ccncc1 (stereo not given)	–
439	Cc1ccc(NC(C(=O)CCc2ccncc2)c2ccccc2C)c(F)c1 (stereo not given)	–
387	COc1ccc(C(=O)C(Nc2ccc(Cl)cc2Cl)c2ccccc2C)cc1O (stereo not given)	–
370	Cc1ccccc1C(Nc1ccc(Cl)cc1Cl)C(=O)CCc1ccncc1 (stereo not given)	–
338	Cc1cccc(C)c1C(Nc1ccc(Cl)cc1Cl)C(=O)CCc1ccncc1 (stereo not given)	–
330	CCc1ccccc1C(Nc1ccc(Cl)cc1Cl)C(=O)CCc1ccncc1 (stereo not given)	–
244	Cc1ccc(N[C@@H](C(=O)CCc2ccncc2)c2ccccc2C)c(Cl)c1	–
204	O=C(CCc1ccncc1)C(Nc1ccc(Cl)cc1Cl)c1ccccc1Br (stereo not given)	–
154	Cc1ccccc1[C@@H](Nc1ccc(Cl)cc1Cl)C(=O)CCc1ccncc1	Ki [2]: Not Active; bioavailability [3]: 7%; Ki [4]: Not Active; Ki [5]: Not Active; clearance [6]: 21.7 mL/min/kg; Ki [7]: Not Active; Vd [8]: 1.8 L/kg; half-life [9]: 102 min; Ki [10]: Not Active; Ki [11]: Not Active
